Laboratory results taken from paper PMC3640342 (Pharmaceutical research, 2013).
Converted amounts (≈) assume the structure as drawn. “And” between values parts separate entries of the source, which are not always exact repeats. Equal entries are not always repeated. Where two headings read alike, the source gives them in different places.

Key:
[1] = 3-day multidose PK in liquid diet; type: in vivo, FVB mice; settings: for Brain and plasma concentrations (C3-day) / Brain concentration (C3-day): 3 days in liquid diet
[2] = system: PrP^Sc levels in ScN2a-cl3 cells; assay: cells; type: cell-based, mouse
[3] = Single-dose oral PK at 40 mg/kg; type: in vivo, FVB mice; settings: single 40 mg/kg oral dose, ranking among 27 2-AMTs and Compd B
MDCK-MDR1 cells = assay: Bidirectional MDCK-MDR1 cell permeability; type: in vitro ADME, canine; settings: for Papp (A−B) / Papp (B−A): 10 μM, pH 7.4; for Efflux ratio: MDCK-MDR1 cells
Media solubility = type: physicochemical; settings: media used in the cell-based assays, 10% FBS
mouse liver microsomes = assay: Hepatic microsomal stability, mouse; type: in vitro ADME; settings: 1 μM; for t1/2: NADPH
Outline: (§1)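 Liver microsomes from mouse, rat or human (~0.5 mg/mL final) were incubated at 37°C with test compound at 1 μM final (0.6% ACN, 0.01% DMSO) in PBS pH 7.4 ± 0.05% PS80, with 1 mM NADPH or PBS.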

human liver microsomes = assay: Hepatic microsomal stability, human; type: in vitro ADME; settings: 1 μM; for t1/2: NADPH
Outline: as §1

rat liver microsomes = assay: Hepatic microsomal stability, rat; type: in vitro ADME; settings: 1 μM; for t1/2: NADPH
Outline: as §1

[4] = Solubility at pH 2, pH 7.4 and in FaSSIF; type: physicochemical; settings: for Solubility pH 7.4: pH 7.4 (phosphate) buffer
[5] = mouse brain homogenate, 1 μM, corrected for dilution
FVB mice = assay: Drug tolerance / lethal toxicity on repeated dosing in liquid diet; type: in vivo
mouse plasma = settings: 1 μM
[6] = Single-dose IV PK at 1 mg/kg; type: in vivo, FVB mice; settings: female, FVB, mouse, plasma, iv, 1 mg/kg
Outline: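 Female FVB mice (~25 g) received 1 mg/kg by tail-vein injection in 10% DMSO in PEG400/water (1:1), 10% DMSO, or 10% ethanol in PEG400/water (1:1). Two mice per time point were killed by CO2 at 5 min and 0.25, 0.5, 1, 2, 4 and 6 h, and heparinized plasma was collected. After protein precipitation, samples were assayed by LC/MS/MS, and parameters came from noncompartmental sparse-sampling analysis.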

[7] = cell-culture media with 10% FBS, 1 μM
[8] = Hepatic microsomal stability, mouse; type: in vitro ADME; settings: mouse, mouse liver microsomes, pH 7.4
Outline: as §1

[9] = Hepatic microsomal stability, human; type: in vitro ADME; settings: human, human liver microsomes, pH 7.4
Outline: as §1

[10] = Single-dose oral gavage PK at 10 mg/kg; type: in vivo, FVB mice
Outline: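 Female FVB mice (~25 g) were dosed at 10 mg/kg by oral gavage in 20% propylene glycol, 5% ethanol, 5% labrosol and 70% PEG400. Two mice per time point were killed by CO2 at 0.25, 0.5, 1, 2, 4, 6 and 24 h. Heparinized plasma and brain (diluted five-fold in water, homogenized) were assayed by LC/MS/MS.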

[11] = Hepatic microsomal stability, rat; type: in vitro ADME; settings: rat, rat liver microsomes, pH 7.4
Outline: as §1

[12] = female, FVB, mouse, brain, po, 10 mg/kg
[13] = female, FVB, mouse, plasma, po, 10 mg/kg

## c1ccc2cc(Nc3nc(-c4cc5ccccc5o4)cs3)ncc2c1 [IND91]
[1]; 40, 80, 130 and 210 mg/kg/day
  Brain and plasma concentrations (C3-day): ≤ 1 µM
[2]
  EC50: 920 nM

## Cc1ccnc(Nc2nc(-c3ccccc3O)cs2)c1 [IND48]
[3]
  AUClast values, brain and plasma: lowest AUClast values
[2]
  EC50: > 10000 nM

## Cc1ccc(Nc2nc(-c3ccc(-c4ccccn4)s3)cs2)nc1 [IND76]
[2]
  EC50: 1230 nM

## COc1ccc(-c2csc(Nc3ccc(C(F)(F)F)cn3)n2)cc1OC [IND43]
[2]
  EC50: 2530 nM

## Cc1ccc(Nc2nc(-c3cc(-c4ccccc4)no3)cs2)nc1 [IND33]
MDCK-MDR1 cells
  Papp (A−B): 6.8 ×10⁻⁶ cm/s
  Papp (B−A): 8.3 ×10⁻⁶ cm/s
  Efflux ratio: 1.2
[1]; 130 mg/kg dose
  Brain concentration (C3-day): ~ 30 μM
Media solubility
  Solubility Media: 225 µM (≈ 75.2 µg/mL)
Mouse liver microsomes
  % remaining after a 60-min incubation: 111%
Human liver microsomes
  % remaining after a 60-min incubation: 42%
Rat liver microsomes
  % remaining after a 60-min incubation: 73%
[2]
  EC50: 940 nM
[4]; room temperature overnight
  Solubility pH 7.4: <1 μM

## COc1ccc(-c2csc(Nc3cnccn3)n2)cc1OC [IND82]
[2]
  EC50: 15600 nM

## Cc1ccnc(Nc2nc(-c3ccncc3)cs2)c1 [IND52]
MDCK-MDR1 cells
  Papp (A−B): 36.2 ×10⁻⁶ cm/s
  Papp (B−A): 48.7 ×10⁻⁶ cm/s
  Efflux ratio: 1.3
[1]; 40 mg/kg dose
  Brain concentration (C3-day): no measurable brain concentrations
Media solubility
  Solubility Media: 76 µM (≈ 20.4 µg/mL)
Mouse liver microsomes
  % remaining after a 60-min incubation: 0%
Human liver microsomes
  % remaining after a 60-min incubation: 30%
Rat liver microsomes
  % remaining after a 60-min incubation: 8%
[2]
  EC50: 4950 nM
[4]; fasted-state simulated intestinal fluid
  Solubility FaSSIF: 2 µM (≈ 0.537 µg/mL)
[4]; pH 2 (HCl) buffer, room temperature overnight
  Solubility pH 2.0: 215 μM
[4]; room temperature overnight
  Solubility pH 7.4: 1 μM

## Cc1ccnc(Nc2nc(-c3ccc(O)cc3)cs2)c1 [IND49]
[3]
  AUClast values, brain and plasma: lowest AUClast values
[2]
  EC50: > 10000 nM

## CC(=O)CC(c1ccccc1)c1c(O)c2ccccc2oc1=O (stereo not shown) [Warfarin]
Human plasma; human, plasma, pH 7.4
  Unbound (%): 0.68±0.0023%

## Cc1cccc(Nc2nc(-c3cc4ccccc4o3)cs2)n1 [IND22]
MDCK-MDR1 cells
  Papp (A−B): 9.5 ×10⁻⁶ cm/s
  Papp (B−A): 8.4 ×10⁻⁶ cm/s
  Efflux ratio: 0.9
Media solubility
  Solubility Media: 20 µM (≈ 6.15 µg/mL)
Mouse liver microsomes
  % remaining after a 60-min incubation: 40%
  t1/2: 49 min
Human liver microsomes
  % remaining after a 60-min incubation: 99%
  t1/2: > 60 min
Rat liver microsomes
  % remaining after a 60-min incubation: 64%
  t1/2: > 60 min
[2]
  EC50: 1460 nM
[4]; room temperature overnight
  Solubility pH 7.4: <1 μM

## C(=N\Nc1ccc(-c2cnco2)cc1)/c1ccncc1 [Compd B, (E)-5-(4-(2-(pyridin-4-ylmethylene)hydrazinyl)phenyl)oxazole, reference compound]
[5]
  Unbound (%): 11% and 11.4±2.89%
FVB mice; 150 mg/kg/day for 8 days in liquid diet
  Deaths: two of four mice
FVB mice; 25, 50, and 100 mg/kg/day in liquid diet
  Lethal toxicity: none showed lethal toxicity
Human plasma; human plasma, 1 μM
  Unbound (%): 2.1% and 2.10±1.11%
Mouse plasma
  Unbound (%): 9% and 9.06±2.31%
[1]; 100 mg/kg/day for 3 days, AUC = C3-day × τ
  AUC/EC50 ratios in brain and plasma, total concentration: greater than 100
[1]; 25 and 50 mg/kg/day
  Brain and plasma concentrations (C3-day): below the level of quantification
[6]
  Vd: 1.53 L/kg
  clearance: 76 mL/min/kg
[7]
  Unbound (%): 37% and 36.5±3.30%
[8]
  half-life at 1 μM: 30 min
  remaining at 1 h, 1 μM: 29%
Mouse liver microsomes
  t1/2: rapidly metabolized
[9]
  half-life at 1 μM: > 60 min
  remaining at 1 h, 1 μM: 68%
Human liver microsomes
  t1/2: relatively stable
[10]; PO 10 mg/kg vs IV 1 mg/kg, plasma
  %F (absolute oral bioavailability): 24.8%
[10]; PO 10 mg/kg, 10 mg/kg
  Brain/Plasma AUClast Ratio: 0.51
[10]; [12]
  AUC(0-t): 1.06 ± 0.1 µM·h
  Cmax: 460 ± 160 nM
  tmax: 120 min
[10]; [13]
  AUC(0-t): 2.06 ± 0.06 µM·h
  Cmax: 830 ± 380 nM
  half-life: 60.6 min
  tmax: 30 min
Rat liver microsomes
  t1/2: relatively stable
[11]
  half-life at 1 μM: > 60 min
  remaining at 1 h, 1 μM: 77%
[2]; Mus musculus, 120 h
  EC50: 250 nM

## COc1ccc(Nc2nc(-c3ccc(OC)c(OC)c3)cs2)nc1 [IND44]
Mouse liver microsomes
  % remaining after a 60-min incubation: 24%
  t1/2: 29 min
Human liver microsomes
  % remaining after a 60-min incubation: 48%
  t1/2: 58 min
Rat liver microsomes
  % remaining after a 60-min incubation: 39%
  t1/2: 45 min
[4]; room temperature overnight
  Solubility pH 7.4: <1 μM

## c1ccc2cc(Nc3nc(-c4ccncc4)cs3)ncc2c1 [IND85]
MDCK-MDR1 cells
  Papp (A−B): 3.03 ×10⁻⁶ cm/s
  Papp (B−A): 4.44 ×10⁻⁶ cm/s
  Efflux ratio: 1.5
[1]; 40, 80, 130 and 210 mg/kg/day
  Brain and plasma concentrations (C3-day): ≤ 1 µM
Media solubility
  Solubility Media: 116 µM (≈ 35.3 µg/mL)
Mouse liver microsomes
  % remaining after a 60-min incubation: 6%
Human liver microsomes
  % remaining after a 60-min incubation: 66%
Rat liver microsomes
  % remaining after a 60-min incubation: 32%
[2]
  EC50: 310 nM
[4]; room temperature overnight
  Solubility pH 7.4: <1 μM

## Cc1ccc(Nc2nc(-c3cccc(C#N)c3)cs2)nc1 [IND38]
[2]
  EC50: 2290 nM

## COc1ccc(-c2csc(Nc3ccc4ccccc4n3)n2)cc1OC [IND47]
MDCK-MDR1 cells
  Papp (A−B): 9.2 ×10⁻⁶ cm/s
  Papp (B−A): 8.9 ×10⁻⁶ cm/s
  Efflux ratio: 1
[1]; 40, 80, 130 and 210 mg/kg/day
  Brain and plasma concentrations (C3-day): ≤ 1 µM
Media solubility
  Solubility Media: 52 µM (≈ 18.9 µg/mL)
Mouse liver microsomes
  % remaining after a 60-min incubation: 56%
Human liver microsomes
  % remaining after a 60-min incubation: 113%
Rat liver microsomes
  % remaining after a 60-min incubation: 50%
[2]
  EC50: 430 nM
[4]; room temperature overnight
  Solubility pH 7.4: <1 μM

## Cc1ccnc(Nc2nc(-c3ccc4c(c3)OCCO4)cs2)c1 [IND57]
[2]
  EC50: > 10000 nM

## Cc1ccc(Nc2nc(-c3ccc(OC(F)(F)F)cc3)cs2)nc1 [IND26]
[2]
  EC50: > 10000 nM

## Cc1ccc(Nc2nc(-c3c(-c4ccccc4)noc3C)cs2)nc1 [IND36]
[2]
  EC50: > 32000 nM

## Cc1ccnc(Nc2nc(-c3ccc(OC(F)(F)F)cc3)cs2)c1 [IND78]
[2]
  EC50: > 32000 nM

## Cc1ccnc(Nc2nc(-c3cc(-c4ccc(Cl)cc4)no3)cs2)c1 [IND64]
[2]
  EC50: 850 nM

## COc1ccc(-c2csc(Nc3ccc(C)cn3)n2)c(OC)c1 [IND74]
[2]
  EC50: 3130 nM

## COc1ccc(-c2csc(Nc3cc(C)ccn3)n2)cc1OC [IND42]
[2]
  EC50: 1000 nM

## Cc1ccc(Nc2nc(-c3ccncc3)cs2)nc1 [IND29]
[2]
  EC50: 1570 nM

## COc1ccc(-c2csc(Nc3cc4ccccc4cn3)n2)cc1 [IND86]
[2]
  EC50: 340 nM

## COc1ccc(-c2csc(Nc3cc4ccccc4cn3)n2)cc1OC [IND46]
Media solubility
  Solubility Media: 174 µM (≈ 63.2 µg/mL)
Mouse liver microsomes
  % remaining after a 60-min incubation: 58%
Human liver microsomes
  % remaining after a 60-min incubation: 83%
Rat liver microsomes
  % remaining after a 60-min incubation: 61%
[4]; room temperature overnight
  Solubility pH 7.4: <1 μM
